ChEMBL document CHEMBL1212766, “Dose escalation study of the safety, tolerability, and pharmacokinetics of nemonoxacin (TG-873870), a novel potent broad-spectrum nonfluorinated quinolone, in healthy volunteers” (Antimicrob Agents Chemother, 2010)
≈ marks a conversion by molar mass, not a printed value.

What was measured:
Homo sapiens [1] = test: Toxicity in healthy human assessed as occurrence of pruritus at 1000 […], po; assay type: organism-based; set-up: route oral; conditions: in vivo
[2] = Clearance in healthy human assessed as recovery of unchanged drug in urine at 250 […], po administered as single dose; assay type: ADME, organism-based; set-up: route oral; conditions: read-out: Recovered in urine
In short: (§1)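 Healthy volunteers, six on drug per cohort, fasted 10 h and given one oral dose with 240 ml water, then fasted 4 h more. Urine was pooled over intervals from 0-2 to 72-96 h and stored at about −70°C. Drug was measured by solid-phase extraction and LC-MS/MS (LLOQ 200 ng/ml), giving the percent of dose recovered unchanged. Values are means (SD).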

Homo sapiens [3] = test: Toxicity in healthy human assessed as occurrence of erythema at 500 […], po; assay type: organism-based; set-up: route oral; conditions: in vivo
Homo sapiens [4] = test: Toxicity in healthy human assessed as occurrence of contact dermatitis at 1500 […], po; assay type: organism-based; set-up: route oral; conditions: in vivo
In short: (§2)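 Randomized, double-blind, placebo-controlled single ascending oral doses in healthy volunteers (cohorts of 6 active, 2 placebo; 25–1,500 mg). After a 10-h fast, dose given with 240 ml water; fasting continued 4 h. Subjects were confined to 96 h postdose. AEs were recorded throughout dosing and at follow-up, reported as number and percentage of subjects with events per treatment.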

[5] = Renal clearance in healthy human at 50 […], po administered as single dose; assay type: ADME, organism-based, Kidney; set-up: route oral; conditions: in vivo, read-out: CL_renal (converted)
In short: (§3)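 Renal clearance (CL_r) came from noncompartmental analysis of plasma drawn through 96 h and urine collected over fixed intervals to 96 h. Subjects were fasted healthy volunteers, six per dose cohort, given one oral dose with 240 ml water. Plasma and urine were assayed by LC-MS/MS after solid-phase extraction, with urine LLOQ 200 ng/ml. Values are means (SD).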

Homo sapiens [6] = test: Terminal volume of distribution in healthy human at 1000 mg, po administered as single dose; conditions: in vivo
Streptococcus pneumoniae [7] = test: Ratio of fAUC to MIC90 for penicillin-resistant Streptococcus pneumoniae; assay type: functional
In short: (§4)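 Fasted healthy adults got a single oral 500 mg dose with 240 ml water. Plasma was sampled predose to 96 h and assayed by LC-MS/MS (5–5,000 ng/ml). Cmax was read from individual profiles, and AUC0-∞ came from linear trapezoid plus extrapolation. Free fraction was measured by ultrafiltration (30,000 MWCO) of 0.5 and 6 h plasma. Free exposure was divided by the isolate MIC90.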

[8] = Tmax in healthy human at 1500 […], po administered as single dose; assay type: ADME, organism-based; set-up: route oral; conditions: in vivo
In short: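 Tmax was read by visual inspection of individual plasma concentration–time profiles. Plasma was sampled at 0.5-h steps early on and then out to 96 h, and assayed by LC-MS/MS. Subjects were fasted healthy volunteers, six per cohort, given one oral dose with 240 ml water. Values are means (SD).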

[9] = Renal clearance in healthy human at 125 mg, po administered as single dose; conditions: in vivo, read-out: CL_renal (converted)
Homo sapiens [10] = test: Clearance in healthy human at 25 […], po administered as single dose; assay type: ADME, organism-based; set-up: route oral; conditions: in vivo
In short: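 Randomized, double-blind, placebo-controlled single ascending oral dose in fasted healthy subjects (six on drug per cohort, with 240 ml water). Plasma sampled predose through 96 h and assayed by validated LC-MS/MS over 5–5,000 ng/ml. Oral clearance (CL_o) came from noncompartmental analysis, with AUC_0-∞ from linear trapezoids plus C_last/λz. Values are means (SD).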

[11] = Tmax in healthy human at 250 mg, po administered as single dose; conditions: in vivo
Homo sapiens [12] = test: Toxicity in healthy human assessed as occurrence of contact dermatitis at 50 […], po; assay type: organism-based; set-up: route oral; conditions: in vivo; in short: as §2
Homo sapiens [13] = test: Toxicity in healthy human assessed as occurrence of ear pain at 1000 […], po; assay type: organism-based; set-up: route oral; conditions: in vivo
Homo sapiens [14] = test: Toxicity in healthy human assessed as occurrence of pruritus at 1500 […], po; assay type: organism-based; set-up: route oral; conditions: in vivo
Homo sapiens [15] = test: Toxicity in healthy human assessed as occurrence of erythema at 1500 […], po; assay type: organism-based; set-up: route oral; conditions: in vivo
Homo sapiens [16] = test: Toxicity in healthy human assessed as occurrence of nausea at 125 […], po; assay type: organism-based; set-up: route oral; conditions: in vivo
Homo sapiens [17] = test: Toxicity in healthy human assessed as occurrence of oral hypoesthesia at 125 […], po; assay type: organism-based; set-up: route oral; conditions: in vivo
Homo sapiens [18] = test: Toxicity in healthy human assessed as occurrence of pruritus at 250 […], po; assay type: organism-based; set-up: route oral; conditions: in vivo
Streptococcus pneumoniae [19] = test: Antimicrobial activity against penicillin-sensitive Streptococcus pneumoniae; assay type: functional
Homo sapiens [20] = test: Toxicity in healthy human assessed as occurrence of oral hypoesthesia at 1000 […], po; assay type: organism-based; set-up: route oral; conditions: in vivo
Homo sapiens [21] = test: AUC (0 to infinity) in healthy human at 1500 mg, po administered as single dose; conditions: in vivo
Homo sapiens [22] = test: Terminal volume of distribution in healthy human at 1500 mg, po administered as single dose; conditions: in vivo
Homo sapiens [23] = test: Toxicity in healthy human assessed as occurrence of ear pain at 250 […], po; assay type: organism-based; set-up: route oral; conditions: in vivo
Homo sapiens [24] = test: Toxicity in healthy human assessed as occurrence of nausea at 500 […], po; assay type: organism-based; set-up: route oral; conditions: in vivo
Streptococcus pneumoniae [25] = test: Ratio of fAUC to MIC90 for Penicillin-sensitive Streptococcus pneumoniae; assay type: functional; in short: as §4
Homo sapiens [26] = test: Toxicity in healthy human assessed as occurrence of abdominal pain at 1500 […], po; assay type: organism-based, Abdomen; set-up: route oral; conditions: in vivo
In short: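 Double-blind, placebo-controlled single ascending oral dose; two placebo and six active subjects per cohort. Adverse events were recorded throughout the dosing period and at follow-up, with confinement to 96 h after dosing. Results are reported as number and percentage of subjects with the event (n/N × 100).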

[27] = Clearance in healthy human assessed as recovery of unchanged drug in urine at 125 […], po administered as single dose; assay type: ADME, organism-based; set-up: route oral; conditions: read-out: Recovered in urine; in short: as §1
Homo sapiens [28] = test: Toxicity in healthy human assessed as occurrence of contact dermatitis at 250 […], po; assay type: organism-based; set-up: route oral; conditions: in vivo; in short: as §2
Staphylococcus aureus = test: Ratio of fCmax to MIC90 for methicillin-resistant Staphylococcus aureus; assay type: functional; in short: as §4
[29] = Clearance in healthy human assessed as recovery of unchanged drug in urine at 500 mg, po administered as single dose; conditions: read-out: Recovered in urine
Homo sapiens [30] = test: Terminal volume of distribution in healthy human at 50 mg, po administered as single dose; conditions: in vivo
Homo sapiens [31] = test: Toxicity in healthy human assessed as occurrence of pruritus at 500 […], po; assay type: organism-based; set-up: route oral; conditions: in vivo
Homo sapiens [32] = test: Clearance in healthy human at 250 mg, po administered as single dose; conditions: in vivo
Homo sapiens [33] = test: Toxicity in healthy human assessed as occurrence of headache at 125 […], po; assay type: organism-based; set-up: route oral; conditions: in vivo
Streptococcus pneumoniae [34] = test: Antimicrobial activity against penicillin-intermediate Streptococcus pneumoniae; assay type: functional
Homo sapiens [35] = test: Toxicity in healthy human assessed as occurrence of nausea at 1000 […], po; assay type: organism-based; set-up: route oral; conditions: in vivo
[36] = Renal clearance in healthy human at 1500 […], po administered as single dose; assay type: ADME, organism-based, Kidney; set-up: route oral; conditions: in vivo, read-out: CL_renal (converted); in short: as §3

**Q.** Which results are given for `COc1c(N2C[C@@H](C)C[C@H](N)C2)ccc2c(=O)c(C(=O)O)cn(C3CC3)c12` [NEMONOXACIN]?
**A.** Activity (Homo sapiens [1]): 17%; dose excreted [2]: 44.9%; Activity (Homo sapiens [3]): 0%; Activity (Homo sapiens [4]): 0%; CL renal [5]: 2 mL/min/kg; Vbeta (Homo sapiens [6]): 5.28 L/kg; Ratio (Streptococcus pneumoniae [7]): 906; Tmax [8]: 2.67 h; CL renal [9]: 1.33 mL/min/kg; CL (Homo sapiens [10]): 5 mL/min/kg; Tmax [11]: 0.92 h; Activity (Homo sapiens [12]): 0%; Activity (Homo sapiens [13]): 0%; Activity (Homo sapiens [14]): 50%; Activity (Homo sapiens [15]): 50%; Activity (Homo sapiens [16]): 0%; Activity (Homo sapiens [17]): 0%; Activity (Homo sapiens [18]): 0%; MIC90 (Streptococcus pneumoniae [19]): 0.015 µg/mL (≈ 0.0404 µM); Activity (Homo sapiens [20]): 17%; AUC (Homo sapiens [21]): 117.84 µg·h/mL; Vbeta (Homo sapiens [22]): 3.42 L/kg; Activity (Homo sapiens [23]): 0%; Activity (Homo sapiens [24]): 0%; Ratio (Streptococcus pneumoniae [25]): 1812; Activity (Homo sapiens [26]): 17%; dose excreted [27]: 38.3%; Activity (Homo sapiens [28]): 0%; Ratio (Staphylococcus aureus): 48; dose excreted [29]: 34.1%; Vbeta (Homo sapiens [30]): 2.78 L/kg; Activity (Homo sapiens [31]): 0%; CL (Homo sapiens [32]): 4 mL/min/kg; Activity (Homo sapiens [33]): 0%; MIC90 (Streptococcus pneumoniae [34]): 0.015 µg/mL (≈ 0.0404 µM); Activity (Homo sapiens [35]): 0%; CL renal [36]: 1.15 mL/min/kg
